Experiments:
Homo sapiens [1] = assay: Toxicity in healthy human assessed as occurrence of fatigue at 5 mg, po administered as single dose relative to control; format: organism-based; settings: in vivo
[2] = AUC (0 to last) in healthy human at 5 mg, po administered as single dose coadministered with 100 mg of ritonavir; format: ADME, organism-based; set-up: dose 5 mg, time 0 - last, route oral; settings: plasma
How it was run: (§1)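 Healthy male volunteers, fasted. Ritonavir 100 mg given 10 h before and again together with single oral BILR 355 in PEG solution. EDTA plasma sampled predose to 144 h. LC-MS/MS assay after protein precipitation. Noncompartmental analysis, AUC by linear up/log down trapezoidal rule; Vss = CL/F·(MRTp.o. − 1/Ka).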

[3] = Renal clearance in healthy human at 25 mg, po administered as single dose coadministered with 100 mg of ritonavir by high-pressure liquid chromatography-tandem mass spectrometry/mass spectrometry method; format: ADME, organism-based, Kidney; settings: in vivo, read-out: CL_renal (converted)
[4] = AUC (0 to infinity) in healthy human at 50 mg, po administered as single dose; format: ADME, organism-based; set-up: dose 50 mg, time infinity, route oral; settings: plasma
How it was run: (§2)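 Healthy male volunteers, six active plus two placebo per dose group, single oral dose in PEG solution with 200 ml water after overnight fast; breakfast 60 to 90 min post-dose. EDTA plasma sampled predose to 144 h. Assayed by validated LC-MS/MS after protein precipitation. Noncompartmental analysis, AUC by linear up/log down trapezoidal rule; Vss = CL/F·(MRTp.o. − 1/Ka).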

[5] = Apparent oral clearance in high fat fed healthy human at 50 mg, po administered as single dose coadministered with 100 mg of ritonavir; format: ADME, organism-based; settings: in vivo
How it was run: (§3)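 Fed cohort of 6 healthy men given an FDA-type high-fat breakfast (about 150, 250 and 500 to 600 cal from protein, carbohydrate and fat) 30 min before dosing. Ritonavir 100 mg given 10 h earlier and again with the single oral dose in PEG solution. Plasma sampled to 144 h, LC-MS/MS, noncompartmental analysis.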

[6] = Apparent oral clearance in healthy human at 12.5 mg, po administered as single dose coadministered with 100 mg of ritonavir; format: ADME, organism-based; settings: in vivo; how it was run: as §1
Homo sapiens [7] = assay: Toxicity in healthy human assessed as occurrence of abdominal pain at 12.5 mg, po administered as single dose relative to control; format: organism-based, Abdomen; settings: in vivo
[8] = Tmax in healthy human at 5 mg, po administered as single dose coadministered with 100 mg of ritonavir; format: ADME, organism-based; settings: in vivo
Homo sapiens [9] = assay: Ratio of Cmax in human at 12.5 mg, po in presence of 100 mg of ritonavir to Cmax in human at 12.5 mg, po; format: ADME, organism-based; settings: in vivo
[10] = Tmax in healthy human at 75 mg, po administered as single dose coadministered with 100 mg of ritonavir; format: ADME, organism-based; settings: in vivo
[11] = Half life in healthy human at 87.5 mg, po administered as single dose coadministered with 100 mg of ritonavir; format: ADME, organism-based; settings: in vivo
[12] = Cmax in high fat fed healthy human at 50 mg, po administered as single dose coadministered with 100 mg of ritonavir by high-pressure liquid chromatography-tandem mass spectrometry/mass spectrometry method; format: ADME, organism-based; set-up: dose 50 mg, route oral; settings: in vivo
How it was run: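 Fed cohort: healthy males ate an FDA-recipe high-fat breakfast (about 150/250/500-600 cal from protein/carbohydrate/fat) 30 min before a 50 mg oral dose of BILR 355 in PEG solution. Ritonavir 100 mg was given 10 h before and with the dose. Plasma was sampled over 144 h and assayed by LC-MS/MS. Noncompartmental analysis gave Cmax and Vz/F. Vss/F = CL/F·(MRTp.o. − 1/Ka).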

[13] = Renal clearance in healthy human at 87.5 mg, po administered as single dose coadministered with 100 mg of ritonavir by high-pressure liquid chromatography-tandem mass spectrometry/mass spectrometry method; format: ADME, organism-based, Kidney; settings: in vivo, read-out: CL_renal (converted)
How it was run: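 Healthy male volunteers, fasted overnight, got one oral dose in PEG solution with 200 ml water. Ritonavir 100 mg was given 10 h before and again with the dose. Urine was collected quantitatively over 0–6, 6–24 and 24–72 h and stored at −20°C, then assayed by validated HPLC-MS/MS. CLR = amount excreted unchanged over an interval / plasma AUC over the same interval.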

[14] = Apparent volume of distribution in terminal phase in healthy human at 12.5 mg, po administered as single dose; format: ADME, organism-based; settings: in vivo, read-out: Vz/F
How it was run: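 Single fasting oral dose of BILR 355 in PEG solution with 200 ml tap water, given to healthy males. Standard breakfast came 60-90 min after the dose. EDTA plasma was sampled predose to 144 h, stored below −18°C and assayed by LC-MS/MS after protein precipitation. Noncompartmental analysis gave Vz/F. Vss/F = CL/F·(MRTp.o. − 1/Ka), with Ka from compartmental modelling.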

[15] = Apparent volume of distribution at steady state in healthy human at 12.5 mg, po administered as single dose coadministered with 100 mg of ritonavir; format: ADME, organism-based; settings: in vivo, read-out: Vss/F; how it was run: as §1
Homo sapiens [16] = assay: Toxicity in healthy human assessed as occurrence of headache at 50 mg, po administered as single dose relative to control; format: organism-based; settings: in vivo
[17] = Mean residence time in healthy human at 12.5 mg, po administered as single dose; format: ADME, organism-based; settings: in vivo
Homo sapiens [18] = assay: Toxicity in healthy human assessed as occurrence of nausea at 75 mg, po administered as single dose relative to control; format: organism-based; settings: in vivo
[19] = AUC (0 to infinity) in healthy human at 62.5 mg, po administered as single dose coadministered with 100 mg of ritonavir; format: ADME, organism-based; set-up: dose 62.5 mg, time infinity, route oral; settings: plasma; how it was run: as §1
Homo sapiens [20] = assay: Toxicity in healthy human assessed as occurrence of migraine at 1 mg, po administered as single dose relative to control; format: organism-based; settings: in vivo
Homo sapiens [21] = assay: Toxicity in healthy human assessed as occurrence of headache at 75 mg, po administered as single dose relative to control; format: organism-based; settings: in vivo
[22] = Renal clearance in healthy human at 50 mg, po administered as single dose by high-pressure liquid chromatography-tandem mass spectrometry/mass spectrometry method; format: ADME, organism-based, Kidney; settings: in vivo, read-out: CL_renal (converted)
[23] = Cmax in healthy human at 50 mg, po administered as single dose coadministered with 100 mg of ritonavir by high-pressure liquid chromatography-tandem mass spectrometry/mass spectrometry method; format: ADME, organism-based; set-up: dose 50 mg, route oral; settings: in vivo
How it was run: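 Healthy male volunteers, fasted overnight, got one oral dose of BILR 355 in PEG solution with 200 ml water. Ritonavir 100 mg was given 10 h before and again with the dose. Plasma was sampled (EDTA) from predose to 144 h and assayed by validated LC-MS/MS. Cmax and Vz/F came from noncompartmental analysis. Vss/F = CL/F·(MRTp.o. − 1/Ka), with Ka from compartmental modelling.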

Homo sapiens [24] = assay: Toxicity in healthy human assessed as occurrence of aphthous stomatitis at 62.5 mg, po administered as single dose coadministered with 100 mg of ritonavir; format: organism-based; settings: in vivo
Homo sapiens [25] = assay: Toxicity in healthy human assessed as occurrence of diarrhea at 87.5 mg, po administered as single dose coadministered with 100 mg of ritonavir; format: organism-based; settings: in vivo
[26] = AUC (0 to infinity) in high fat fed healthy human at 50 mg, po administered as single dose coadministered with 100 mg of ritonavir; format: ADME, organism-based; set-up: dose 50 mg, time infinity, route oral; settings: plasma; how it was run: as §3
[27] = AUC (0 to last) in healthy human at 100 mg, po administered as single dose; format: ADME, organism-based; set-up: dose 100 mg, time 0 - last, route oral; settings: plasma; how it was run: as §2
[28] = Apparent oral clearance in healthy human at 37.5 mg, po administered as single dose coadministered with 100 mg of ritonavir; format: ADME, organism-based; settings: in vivo; how it was run: as §1

Molecule CCN1c2ncc(CCOc3cc[n+]([O-])c4ccccc34)cc2C(=O)N(C)c2cccnc21 [BILR 355] has an Activity (Homo sapiens [1]) of 0%, an AUC(0-t) [2] of 615 ng·h/mL and a CL renal [3] of 6.5 mL/min. For the same molecule, the AUC(0-inf) [4] was 419 ng·h/mL, the CL/F [5] was 104 mL/min and the CL/F [6] was 112 mL/min. It also gave an Activity (Homo sapiens [7]) of 0%, a Tmax [8] of 5.71 h and a Ratio (Homo sapiens [9]) of 5. The Tmax [10] was 1.63 h, the half-life [11] was 9.61 h and the Cmax [12] was 430 ng/mL. The CL renal [13] was 8.2 mL/min, the Vd/F [14] was 1430 L and the Vd/F [15] was 153 L. It also gave an Activity (Homo sapiens [16]) of 16.7%, an MRT [17] of 6.12 h and an Activity (Homo sapiens [18]) of 0%. It also gave an AUC(0-inf) [19] of 7630 ng·h/mL, an Activity (Homo sapiens [20]) of 0% and an Activity (Homo sapiens [21]) of 0%. The CL renal [22] was 9.15 mL/min, the Cmax [23] was 468 ng/mL and the Activity (Homo sapiens [24]) was 0%. The Activity (Homo sapiens [25]) was 16.7%, the AUC(0-inf) [26] was 8300 ng·h/mL and the AUC(0-t) [27] was 1300 ng·h/mL. It also gave a CL/F [28] of 109 mL/min.
